Among the data in ChEMBL document CHEMBL1687733, “Topoisomerase I gene mutations at F270 in the large subunit and N184 in the small subunit contribute to the resistance mechanism of the unicellular parasite Leishmania donovani towards 3,3'-diindolylmethane” (Antimicrob Agents Chemother, 2009) are inhibition, Activity and Kd values, retold here.

The structures appear in SMILES notation. Where a chain is given by its changes, count along the chain named. The source made the active and inactive calls.

Experiment [1] relates to Leishmania donovani. The experiment is described as follows: Antimicrobial activity against wild type Leishmania donovani AG83 transfected with drug-resistant Leishmania donovani LdDR50 topoisomerase 1 F270L, N184S mutant in large subunit assessed as inhibition of parasite growth at 20 uM after 24 hrs by MTT assay. The settings on record: AG83, 24 h. The class given is functional. In short, it runs like this: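 WT promastigotes transfected by electroporation with mutant large-subunit (pXG-HYG, hygromycin selection) and/or small-subunit (pXG-GFP2+, G418 selection) topoisomerase I genes. Grown with DIM 1–20 μM for 24 h; MTT read-out, growth as % of optical density of untreated WT parasites.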

The subject of experiment [2] is Leishmania donovani. As to the kind of experiment: Inhibition of recombinant drug-resistant Leishmania donovani LdDR50 topoisomerase 1b-mediated relaxation of supercoiled pBluescript SK(+) DNA at up to 50 uM after 30 mins using ethidium bromide staining. In short, it runs like this: (§1)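 Reconstituted recombinant enzyme (30 fmol) with 90 fmol supercoiled pBluescript SK(+) DNA (3:1 DNA:enzyme), 30 min at 37°C with DIM (1–50 μM for fully mutant enzyme; 10 μM for single-site mutants); 4% DMSO vehicle control. Products on 1% agarose, ethidium bromide (0.5 μg/ml) stained; supercoiled monomer band quantified.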

For experiment [3], the system named is T1, Leishmania donovani [F270L,K430N].
T1 sequence (whole entry): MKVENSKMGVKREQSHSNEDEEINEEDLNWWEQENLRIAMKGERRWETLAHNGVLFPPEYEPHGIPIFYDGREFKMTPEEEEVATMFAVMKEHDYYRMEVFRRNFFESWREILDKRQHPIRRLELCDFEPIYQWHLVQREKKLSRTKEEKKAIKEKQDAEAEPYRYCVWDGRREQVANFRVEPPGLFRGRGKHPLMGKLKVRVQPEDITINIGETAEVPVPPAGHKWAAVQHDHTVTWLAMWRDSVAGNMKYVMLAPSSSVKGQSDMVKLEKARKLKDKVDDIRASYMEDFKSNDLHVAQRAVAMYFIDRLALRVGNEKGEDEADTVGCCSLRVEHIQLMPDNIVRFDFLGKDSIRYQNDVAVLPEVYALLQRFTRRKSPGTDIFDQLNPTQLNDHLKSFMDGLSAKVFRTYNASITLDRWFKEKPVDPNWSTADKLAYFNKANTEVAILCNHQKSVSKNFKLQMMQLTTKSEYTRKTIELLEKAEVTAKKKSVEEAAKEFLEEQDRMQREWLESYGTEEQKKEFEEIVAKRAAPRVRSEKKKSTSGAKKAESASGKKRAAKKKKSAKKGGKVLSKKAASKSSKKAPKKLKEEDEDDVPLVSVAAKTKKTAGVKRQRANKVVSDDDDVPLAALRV
As to the kind of experiment: Inhibition of recombinant drug-resistant Leishmania donovani LdDR50 topoisomerase 1b wild type small subunit and large subunit F270L, K430N mutant-mediated relaxation of supercoiled pBluescript SK(+) DNA at up to 50 uM after 30 mins using ethidium bromide staining. A digest of the protocol:
as §1

Experiment [4] relates to Leishmania donovani. The experiment is described as follows: Effect on recombinant wild type Leishmania donovani AG83 topoisomerase 1b-mediated cleavage of 25-mer duplex oligonucleotide at 20 uM after 30 mins by PAGE analysis. In short, it runs like this:
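The 5′-32P-labelled 25-mer duplex (10 nM) was incubated with 0.2 μM reconstituted WT His-tagged enzyme, a 20-fold molar enzyme excess. DIM was 0 or 5–20 μM, for 30 min. Reactions were stopped with SDS, trypsinised, and run on 12% denaturing polyacrylamide-urea gel with autoradiography. Read-out was the 12-mer cleaved product.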

The subject of experiment [5] is T2, DNA topoisomerase I (Leishmania donovani (strain BPK282A1)), E9BRC0 [F270L].
T2 sequence (whole entry): T1 sequence (whole entry) with N430K
The experiment is described as follows: Effect on recombinant drug-resistant Leishmania donovani LdDR50 topoisomerase 1b large subunit F270L mutant-mediated cleavage of 25-mer duplex oligonucleotide at 20 uM after 30 mins by PAGE analysis. A digest of the protocol: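 5′-32P-labelled 25-mer duplex (10 nM) incubated with reconstituted mutant enzyme (0.2 μM, 20-fold molar excess) and DIM 5–20 μM for 30 min (Methods 37°C; legend 23°C). Stopped with SDS, trypsin-treated, resolved on 12% denaturing polyacrylamide-urea gel; cleaved 12-mer detected by autoradiography.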

Experiment [6] shares this test system. The experiment is described as follows: Inhibition of recombinant drug-resistant Leishmania donovani LdDR50 topoisomerase 1b large subunit F270L mutant-mediated religation of 14-mer/25-mer suicide DNA substrate at 20 uM […] by PAGE analysis.
Experiment [7] relates to Leishmania donovani. The experiment is described as follows: Inhibition of recombinant Leishmania donovani AG83 topoisomerase 1b-mediated religation of 14-mer/25-mer suicide DNA substrate at 20 uM after […] by PAGE analysis. In short, it runs like this: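 For cleavage, the 5′-32P 14-mer/25-mer suicide substrate (5 nM) was incubated with 0.15 μM reconstituted enzyme at 23°C, with or without 20 μM DIM. Complexes were shifted to 30°C for 2 min. A 300-fold excess of 11-mer acceptor was added for 30, 60 and 120 s. Samples were stopped with 1% SDS, trypsinised, and run on a sequencing gel to read the 23-mer religated product.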

A short description of experiment [8]: Binding affinity to recombinant drug-resistant Leishmania donovani LdDR50 topoisomerase 1b after 24 hrs by equilibrium dialysis method. In short, it runs like this:
(§2)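 Recombinant His-tagged subunits expressed in E. coli BL21(DE3) pLysS, purified on Ni-NTA then phosphocellulose, reconstituted 1:1. Enzyme 200 μM with DIM 1–20 μM in 20 mM Tris-HCl pH 7.5, 50 mM NaCl, 10 mM MgCl2 for 30 min at 37°C, then dialysed (12–14 kDa cutoff) 24 h at 25°C. Free DIM measured by absorbance (ε 6.6 × 10^4 M−1); KD from saturation plot.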

Experiment [9] can be described thus: Binding affinity to recombinant wild type Leishmania donovani AG83 topoisomerase 1b after 24 hrs by equilibrium dialysis method.
For a further experiment, the target named is DNA topoisomerase I (Leishmania donovani (strain BPK282A1), UniProt E9BRC0, F270L). As to the kind of experiment: Binding affinity to recombinant drug-resistant Leishmania donovani LdDR50 topoisomerase 1b large subunit F270L mutant after 24 hrs by equilibrium dialysis method. In short, it runs like this:
as §2

`c1ccc2c(Cc3c[nH]c4ccccc34)c[nH]c2c1` [ARUNDINE]: the inhibition at 20 µM in the experiment on Leishmania donovani [1] worked out at 31%. Also, the inhibition entry (in the experiment on Leishmania donovani [2]; in experiment [3]; in experiment [6]) was “inactive” in each case. Further, in the experiment on Leishmania donovani [4], the result was Active. Further, the outcome in experiment [5] was inactive. Further, the inhibition result in the experiment on Leishmania donovani [7] is “Active”. Moreover, the Kd was found to be 240 µM in experiment [8], 9.7 nM in experiment [9] and 530 µM on DNA topoisomerase I.
